Assay results reported in ChEMBL document CHEMBL1139764, “Design, synthesis, and structure-activity relationship studies of new phenolic DNA gyrase inhibitors” (2007).
In brackets after ≈: the same amount, converted by molar mass.

Key:
[1] = test system: Escherichia coli; experiment: Inhibition of Escherichia coli D110 DNA gyrase after 30 mins by supercoiling assay
[2] = test system: Staphylococcus epidermidis; experiment: Antibacterial activity against Staphylococcus epidermidis ATCC 14990 by twofold agar dilution method; assay type: functional
Outline: (§1)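 Twofold serial dilutions in Müller–Hinton agar with an inoculum of 10^4 CFU per spot. The read-out is the minimal inhibitory concentration (MIC).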

[3] = test system: Streptococcus pyogenes; experiment: Antibacterial activity against Streptococcus pyogenes beta-15 by agar dilution method; assay type: functional; outline: as §1
[4] = test system: Staphylococcus aureus; experiment: Antibacterial activity against novobiocin R144I-resistant Staphylococcus aureus ATCC 25923 by agar dilution method; assay type: functional
Outline: (§2)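 MIC read as lowest inhibitory level in twofold serial dilutions in Müller–Hinton agar; each spot inoculated with 10^4 CFU.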

[5] = test system: Staphylococcus aureus; experiment: Antibacterial activity against Staphylococcus aureus Smith by twofold agar dilution method; assay type: functional; outline: as §2
[6] = test system: Staphylococcus aureus; experiment: Antibacterial activity against methicillin and quinolones-resistant Staphylococcus aureus Smith QR54 by twofold agar dilution method; assay type: functional; outline: as §2
[7] = test system: Enterococcus faecium; experiment: Antibacterial activity against ampicillin, trimethoprim and vancomycin-resistant Enterococcus faecium vanA E23-8 by twofold agar dilution method; assay type: functional; outline: as §2
[8] = test system: Staphylococcus aureus; experiment: Antibacterial activity against erythromycin, methicillin and trimethoprim-resistant Staphylococcus aureus Smith 744 by twofold agar dilution method; assay type: functional; outline: as §2
[9] = test system: Staphylococcus aureus; experiment: Antibacterial activity against Staphylococcus aureus ATCC 25923 by twofold agar dilution method; assay type: functional; outline: as §2

COC(=O)c1c(C)c(OC)cc(O)c1CNc1ccc2ncccc2c1
Activity [1]: 8 µg/mL

NS(=O)(=O)c1ccc(NCc2cc(Cl)ccc2O)cc1
Activity [1]: 63 µg/mL

Oc1ccc(Cl)cc1CNc1cccc(Cl)c1
Activity [1]: 8 µg/mL

COc1ccc(N2C(=O)c3c(C)c(OC)cc(O)c3C2OC)cc1 (centres undefined)
Activity [1]: 16 µg/mL

COc1cc(O)c2c(c1C)C(=O)N1c3c(C)cccc3COC21 (centres undefined)
MIC [2]: 2 µg/mL (≈ 6.42 µM) | MIC [3]: > 32 µg/mL | MIC [4]: 16 µg/mL (≈ 51.4 µM) | MIC [5]: 32 µg/mL (≈ 103 µM) | Activity [1]: 0.5 µg/mL | MIC [6]: 16 µg/mL (≈ 51.4 µM) | MIC [7]: > 32 µg/mL | MIC [8]: > 32 µg/mL | MIC [9]: 32 µg/mL (≈ 103 µM)

COc1cc(O)c2c(c1C)C(=O)N(c1ccc3ncccc3c1)C2
Activity [1]: 1 µg/mL

COc1ccc(N2C(=O)c3c(C)c(OC)cc(O)c3C2C(Cl)C(C)=O)cc1 (centres undefined)
Activity [1]: 63 µg/mL

Oc1c(Cl)cc(Cl)cc1CNc1ccc(Cl)cc1
Activity [1]: 16 µg/mL

COc1cc(O)c2c(c1C)C(=O)N(c1ccc3[nH]ncc3c1)C2
Activity [1]: 1 µg/mL

COc1cc(O)c2c(c1C)C(=O)N1c3cc4c(cc3C(=O)CC21)OCO4 (centres undefined)
MIC [2]: 32 µg/mL (≈ 90.6 µM) | MIC [3]: > 32 µg/mL | MIC [5]: > 32 µg/mL | Activity [1]: 1 µg/mL | MIC [7]: > 32 µg/mL | MIC [9]: > 32 µg/mL

COc1ccc(N2C(=O)c3c(C)c(OC)cc(O)c3C2c2ccc(C)o2)cc1 (centres undefined)
Activity [1]: > 63 µg/mL

COc1ccc(N2C(=O)c3c(C)c(OC)cc(O)c3C2CC(C)=O)cc1 (centres undefined)
Activity [1]: > 63 µg/mL

COc1ccc(N2C(=O)c3c(C)c(OC)cc(O)c3C2c2ccco2)cc1 (centres undefined)
Activity [1]: > 63 µg/mL

COC(=O)c1c(C)c(OC)cc(O)c1CNc1ccc(Cl)cc1
Activity [1]: 16 µg/mL

COc1ccc(N2Cc3c(O)cc(OC)c(C)c3C2=O)cc1
Activity [1]: 8 µg/mL

COC(=O)c1c(C)c(OC)cc(O)c1CNc1ccc(Cl)c(Cl)c1
Activity [1]: 2 µg/mL

COc1ccc(N2C(=O)c3c(C)c(OC)cc(O)c3C2CC=O)cc1 (centres undefined)
Activity [1]: 31 µg/mL

COc1cc(O)c2c(c1C)C(=O)N(c1ccc(Cl)c(Cl)c1)C2
Activity [1]: 4 µg/mL

COc1cc(O)c2c(c1C)C(=O)N1c3ccc(C)cc3COC21 (centres undefined)
MIC [2]: 2 µg/mL (≈ 6.42 µM) | MIC [3]: > 32 µg/mL | MIC [4]: 16 µg/mL (≈ 51.4 µM) | MIC [5]: 16 µg/mL (≈ 51.4 µM) | Activity [1]: 0.25 µg/mL | MIC [6]: 16 µg/mL (≈ 51.4 µM) | MIC [7]: > 32 µg/mL | MIC [8]: 32 µg/mL (≈ 103 µM) | MIC [9]: 32 µg/mL (≈ 103 µM)

COc1cc(O)c2c(c1C)C(=O)N1c3cccnc3COC21 (centres undefined)
MIC [2]: 0.5 µg/mL (≈ 1.68 µM) | MIC [3]: 32 µg/mL (≈ 107 µM) | MIC [4]: 0.5 µg/mL (≈ 1.68 µM) | MIC [5]: 1 µg/mL (≈ 3.35 µM) | Activity [1]: 0.13 µg/mL | MIC [6]: 1 µg/mL (≈ 3.35 µM) | MIC [7]: > 32 µg/mL | MIC [8]: 2 µg/mL (≈ 6.7 µM) | MIC [9]: 1 µg/mL (≈ 3.35 µM)

Oc1ccc(Br)cc1CNc1ccc(Cl)cc1
Activity [1]: 16 µg/mL

COc1ccc(N2C(=O)c3c(C)c(OC)cc(O)c3C2c2[nH]c3ccccc3c2C)cc1 (centres undefined)
Activity [1]: > 63 µg/mL

COC(=O)CCSC1c2c(O)cc(OC)c(C)c2C(=O)N1c1ccc(OC)cc1 (centres undefined)
Activity [1]: 0.5 µg/mL

COc1cc(O)c2c(c1C)C(=O)N(c1cccc(N)c1)C2
Activity [1]: 2 µg/mL

COc1ccc2c(c1)CC[C@@H]1c3c(O)cc(OC)c(C)c3C(=O)N21
MIC [2]: < 2 µg/mL | MIC [3]: > 32 µg/mL | MIC [4]: 8 µg/mL (≈ 24.6 µM) | MIC [5]: 16 µg/mL (≈ 49.2 µM) | Activity [1]: 0.5 µg/mL | MIC [6]: 16 µg/mL (≈ 49.2 µM) | MIC [7]: > 32 µg/mL | MIC [8]: > 32 µg/mL | MIC [9]: 32 µg/mL (≈ 98.4 µM)

COc1ccc(N2C(=O)c3c(C)c(OC)cc(O)c3C2c2ccc(CS)o2)cc1 (centres undefined)
Activity [1]: > 63 µg/mL

COc1ccc2c(c1)[C@@H](O)C[C@@H]1c3c(O)cc(OC)c(C)c3C(=O)N21
MIC [2]: 32 µg/mL (≈ 93.7 µM) | MIC [3]: > 32 µg/mL | MIC [4]: 16 µg/mL (≈ 46.9 µM) | MIC [5]: 32 µg/mL (≈ 93.7 µM) | Activity [1]: 0.5 µg/mL | MIC [6]: 16 µg/mL (≈ 46.9 µM) | MIC [7]: > 32 µg/mL | MIC [8]: > 32 µg/mL | MIC [9]: > 32 µg/mL

COc1ccc(N2C(=O)c3c(C)c(OC)cc(O)c3C2Sc2ccc(C)cc2)cc1 (centres undefined)
Activity [1]: 31 µg/mL

COc1cc(O)c2c(c1Br)C(=O)N1c3ccc(C)cc3COC21 (centres undefined)
MIC [2]: 2 µg/mL (≈ 5.32 µM) | MIC [3]: 16 µg/mL (≈ 42.5 µM) | MIC [4]: 4 µg/mL (≈ 10.6 µM) | MIC [5]: 8 µg/mL (≈ 21.3 µM) | Activity [1]: 0.25 µg/mL | MIC [6]: 8 µg/mL (≈ 21.3 µM) | MIC [7]: > 32 µg/mL | MIC [8]: 8 µg/mL (≈ 21.3 µM) | MIC [9]: 8 µg/mL (≈ 21.3 µM)

COc1cc(O)c2c(c1C)C(=O)N(c1ccc(S(N)(=O)=O)cc1)C2
Activity [1]: 1 µg/mL

COc1cc(O)c2c(c1C)C(=O)N(c1cccc(CC(=O)O)c1)C2
Activity [1]: 2 µg/mL

Oc1ccc(Cl)cc1CNc1ccc(Cl)cc1
MIC [2]: 16 µg/mL (≈ 59.7 µM) | MIC [3]: 16 µg/mL (≈ 59.7 µM) | MIC [4]: 16 µg/mL (≈ 59.7 µM) | MIC [5]: 16 µg/mL (≈ 59.7 µM) | Activity [1]: 5 µg/mL | MIC [6]: 16 µg/mL (≈ 59.7 µM) | MIC [7]: 16 µg/mL (≈ 59.7 µM) | MIC [8]: 16 µg/mL (≈ 59.7 µM) | MIC [9]: 16 µg/mL (≈ 59.7 µM)

COC(=O)c1c(C)c(OC)cc(O)c1CNc1cc(Cl)cc(Cl)c1
Activity [1]: 4 µg/mL

COc1cc(O)c2c(c1C)C(=O)N1c3ccc(Cl)cc3[C@@H](O)C[C@H]21
MIC [2]: 8 µg/mL (≈ 23.1 µM) | MIC [3]: 32 µg/mL (≈ 92.5 µM) | MIC [4]: 4 µg/mL (≈ 11.6 µM) | MIC [5]: 4 µg/mL (≈ 11.6 µM) | Activity [1]: 1 µg/mL | MIC [6]: 8 µg/mL (≈ 23.1 µM) | MIC [7]: > 32 µg/mL | MIC [8]: 16 µg/mL (≈ 46.3 µM) | MIC [9]: 8 µg/mL (≈ 23.1 µM)

COc1cc(O)c2c(c1C)C(=O)N1c3ccc(Cl)cc3CC[C@H]21
MIC [2]: 32 µg/mL (≈ 97 µM) | MIC [3]: > 32 µg/mL | MIC [4]: 16 µg/mL (≈ 48.5 µM) | MIC [5]: > 32 µg/mL | Activity [1]: 0.25 µg/mL | MIC [6]: 32 µg/mL (≈ 97 µM) | MIC [7]: > 32 µg/mL | MIC [9]: > 32 µg/mL

COc1cc(O)c2c(c1C)C(=O)N(c1cccnc1)C2
Activity [1]: 2 µg/mL

Oc1ccc(CNc2ccc(Cl)cc2)c(O)c1
Activity [1]: 16 µg/mL

CO[C@@H]1[C@@H](OC(N)=O)[C@@H](O)[C@H](Oc2ccc3c(O)c(NC(=O)c4ccc(O)c(CC=C(C)C)c4)c(=O)oc3c2C)OC1(C)C [NOVOBIOCIN]
MIC [2]: 0.12 µg/mL (≈ 0.196 µM) | MIC [3]: 2 µg/mL (≈ 3.26 µM) | MIC [4]: 8 µg/mL (≈ 13.1 µM) | MIC [5]: 0.25 µg/mL (≈ 0.408 µM) | Activity [1]: 0.25 µg/mL | MIC [6]: 0.12 µg/mL (≈ 0.196 µM) | MIC [7]: 8 µg/mL (≈ 13.1 µM) | MIC [8]: 0.25 µg/mL (≈ 0.408 µM) | MIC [9]: 0.25 µg/mL (≈ 0.408 µM)

C=CCC1c2c(O)cc(OC)c(C)c2C(=O)N1c1ccc(OC)cc1 (centres undefined)
Activity [1]: 2 µg/mL

COc1cc(O)c2c(c1C)C(=O)N(c1cccc(C(=O)O)c1)C2
Activity [1]: 8 µg/mL

COc1cc(O)c2c(c1Br)C(=O)N1c3ccccc3COC21 (centres undefined)
MIC [2]: > 2 µg/mL | MIC [3]: 8 µg/mL (≈ 22.1 µM) | MIC [4]: 2 µg/mL (≈ 5.52 µM) | MIC [5]: 2 µg/mL (≈ 5.52 µM) | Activity [1]: 0.5 µg/mL | MIC [6]: 2 µg/mL (≈ 5.52 µM) | MIC [7]: > 32 µg/mL | MIC [8]: 4 µg/mL (≈ 11 µM) | MIC [9]: 2 µg/mL (≈ 5.52 µM)

CCCCSC1c2c(O)cc(OC)c(C)c2C(=O)N1c1ccc(OC)cc1 (centres undefined)
Activity [1]: 16 µg/mL

COc1cc(O)c2c(c1C)C(=O)N1c3ccccc3COC21 (centres undefined)
MIC [2]: > 32 µg/mL | MIC [3]: > 32 µg/mL | MIC [5]: > 32 µg/mL | Activity [1]: 0.5 µg/mL | MIC [7]: > 32 µg/mL | MIC [9]: > 32 µg/mL

COc1ccc(N2C(=O)c3c(C)c(OC)cc(O)c3C2Sc2ncc[nH]2)cc1 (centres undefined)
Activity [1]: 4 µg/mL

COC(=O)c1c(C)c(OC)cc(O)c1CNc1cccc(Cl)c1
Activity [1]: 4 µg/mL

COc1ccc(N2C(=O)c3c(C)c(OC)cc(O)c3C2CCO)cc1 (centres undefined)
Activity [1]: 4 µg/mL

Oc1cccc(CNc2ccc(Cl)cc2)c1O
Activity [1]: 16 µg/mL

Oc1ccc(Cl)cc1CNc1cc(Cl)cc(Cl)c1
Activity [1]: 4 µg/mL

COc1cc(O)c2c(c1C)C(=O)N(c1cnc3ccccc3c1)C2
Activity [1]: 0.5 µg/mL

N#Cc1ccc(NCc2cc(Cl)ccc2O)cc1
Activity [1]: 2 µg/mL

COc1ccc(N2C(=O)c3c(C)c(OC)cc(O)c3C2Sc2ncccn2)cc1 (centres undefined)
Activity [1]: 4 µg/mL

COc1ccc(N2C(=O)c3c(C)c(OC)cc(O)c3C2c2ccc(CC#N)s2)cc1 (centres undefined)
Activity [1]: 36 µg/mL
